# Rows were chosen to be rich in hits. Some 4.3% of all compounds tested hit in one or more screens of this group.
# OX1R antag-1 – antagonists of human orexin 1 receptor (OX1R) | O43613 | OX1R-expressing cells, FRET antagonist read-out | inhibition, % at 6.6 µM | 330,000 tested, 1.8% active; in the data active = inhibition mostly above about 38%, no sharp cut-off; inactive = mostly below about 40%;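 also: 0% = agonist challenge alone and 100% = reference antagonist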
# TAAR1 antag – human TAAR1 antagonism; AID 624466; CHO RD-HGA16 TAAR1, Fluo-8 calcium fluorescence, antagonist; 360,000 tested, 1.5% active; inhibition, % at 3 µM;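 active = inhibition above a per-plate cutoff, the mean inhibition of test compounds on that plate plus 3 SD, cut at about 49% in these data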;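 also: 0% = DMSO plus EC80 beta-PEA response and 100% = DMSO alone without agonist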
# Target sequence (Q96RJ0 whole entry, looked up): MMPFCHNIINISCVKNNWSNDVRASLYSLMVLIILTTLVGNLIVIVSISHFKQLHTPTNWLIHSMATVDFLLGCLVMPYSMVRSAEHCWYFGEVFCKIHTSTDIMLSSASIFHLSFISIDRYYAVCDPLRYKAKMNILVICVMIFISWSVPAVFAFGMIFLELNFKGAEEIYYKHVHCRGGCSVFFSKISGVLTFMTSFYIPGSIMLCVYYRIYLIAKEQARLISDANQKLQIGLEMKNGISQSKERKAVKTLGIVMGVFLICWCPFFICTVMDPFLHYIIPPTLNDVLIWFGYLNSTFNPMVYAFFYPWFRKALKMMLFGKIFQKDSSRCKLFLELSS
#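 Test system – hTAAR1-expressing CHO RD-HGA16 cells, Gα16-coupled · Also added – β-PEA at EC80 concentration, post-compound challenge · Compound – 3 µM, single point · Incubation – dye loading 75 min at 37 °C, then 30 min room temperature · Measured by – Fluo-8 intracellular calcium dye fluorescence, real-time kinetic reads · Benchmarks – vehicle and agonist controls · Replicates – singlicate, one well per test compound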
# TAAR1 ag – agonists of human TAAR1 | AID 624467 | 360,000 tested, 0.99% active | CHO RD-HGA16 TAAR1, Fluo-8 calcium fluorescence; vehicle wells 0%, saturating PEA agonist 100% | activation, % at 3 µM | Q96RJ0;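 active = activation above the mean activation of all test compounds in the run plus 3 SD, cut at about 38% in these data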
#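 Test system: RD-HGA16 (CHO) cells co-expressing Gα16 and hTAAR1; dosing: one-point dosing at 3 µM (nominal); timing: 17-24 h seeding, 75 min 37 °C dye, 30 min RT; signal: kinetic Fluo-8 calcium fluorescence; read-out basis: % activation relative to PEA EC100 response; controls: DMSO and PEA EC100; replicates: n 1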
# GalR3 antagonist – blocks the human galanin receptor 3; 360,000 tested, 0.44% active; AID 651719; HEK293 GalR3-CNG cAMP membrane potential fluorescence; galR3 body fused to GalR1 C-terminus; inhibition, % at 3 µM; O60755;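 active = inhibition above the screen-wide average plus 3 SD, cut at about 13% in these data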;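 also: forskolin and galanin both at EC90 stimulate the cells; cAMP rise reported by CNG channel membrane potential dye signal; 0% = forskolin plus galanin with DMSO and 100% = forskolin alone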
# Target sequence (O60755 1-299 limits assumed): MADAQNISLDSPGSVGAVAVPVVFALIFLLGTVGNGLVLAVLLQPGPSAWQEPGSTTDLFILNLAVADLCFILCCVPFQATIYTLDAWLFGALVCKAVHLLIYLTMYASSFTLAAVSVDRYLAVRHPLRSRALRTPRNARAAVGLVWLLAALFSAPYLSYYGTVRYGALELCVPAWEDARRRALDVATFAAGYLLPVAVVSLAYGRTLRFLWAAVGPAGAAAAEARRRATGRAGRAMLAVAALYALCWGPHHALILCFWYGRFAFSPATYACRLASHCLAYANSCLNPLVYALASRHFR
# CHO parental Ca – signal in parental CHO cells, OX1R antagonist counter-screen. parental CHO-K1, ATP-induced calcium, Fluo-8 fluorescence. inhibition, % at 5.6 µM. 330,000 tested, 0.63% active;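 active = inhibition above that plate's mean sample inhibition plus 3 SD, cut at about 26% in these data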;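 also: 0% = ATP-challenged DMSO wells and 100% = DMSO wells without ATP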
#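 Assay system – parental CHO cells · Reagent – ATP stimulus · Detection – intracellular calcium via Fluo-8 no-wash fluorescent dye · Evaluation – percent inhibition of ATP-evoked calcium rise, normalized to controls · Controls – ATP wells versus no-ATP DMSO wells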
# OX1R antag-2 – human HCRTR1 antagonism; inhibition, % at 5 µM; CHO/OX1R cells, Fluo-8 calcium fluorescence, orexin A; O43613; 330,000 tested, 0.43% active;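 active = inhibition above its plate's threshold, mean inhibition of all tested compounds on the plate plus 3 SD, cut at about 37% in these data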;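 also: 0% = orexin A challenge wells and 100% = SB-334867-A antagonist wells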
# * marks the source's active call; other numbers are inactive results; · = no result given.
SMILES,OX1R antag-1,TAAR1 antag,TAAR1 ag,GalR3 antagonist,CHO parental Ca,OX1R antag-2
COCCNc1cc(N)c([N+](=O)[O-])cc1[N+](=O)[O-],57,-16,1,-7,7,9
C[C@@H](O)CNC(=O)c1[nH]cnc1C(=O)N[C@H](C)c1ccccc1,·,2,0,1,·,·
O=C(Nc1ccccc1C(=O)OCC(=O)N1CCc2ccccc2C1)c1ccco1,80*,15,19,-2,-25,27
CCOc1cc(C)c(S(=O)(=O)NCCCn2ccnc2)cc1C,-5,-17,4,-9,-11,-6
CC(=O)Nc1cccc(-c2ccnc3c2CC(C(=O)Nc2cccc(OC(F)(F)F)c2)O3)c1 (stereo not drawn),·,34,11,1,·,·
Cc1c(C(=O)NCCC2=CCCCC2)oc2ccc(S(=O)(=O)N3CCC4(CC3)OCCO4)cc12,54,60*,21,1,-5,0
C#CCOCCOCCOCCNc1nc(N2CCN(C(=O)CCCCCCCCCCNC(=O)[C@H](CCCCN)n3cc(CCO)nn3)CC2)nc(N2CCN(C(=O)CCCCCCCCCCNC(=O)[C@H](CCCCN)n3cc(C[C@@H](C)CC)nn3)CC2)n1,5,·,·,·,54*,8
O=C(CN1C(=O)c2ccccc2C1=O)NC1CCS(=O)(=O)C1 (stereo not drawn),·,-27,2,-7,·,·
CCc1ccc(N=Nc2ccc(O)c3[nH]cnc23)cc1,-1,46,12,-6,30,47*
CC(=O)N1CCN(c2ccccc2NC(=O)c2cc3ccccc3o2)CC1,17,52*,10,-4,-14,-32
N#Cc1ccc(C(=O)NCC2CCN(C(=O)C(=O)c3cccs3)CC2)cc1,·,-20,1,8,·,·
O=C(c1ncn(Cc2ccccc2)c1C(=O)N1CCc2ccccc2C1)N1CCc2ccccc2C1,9,45,41*,-4,-20,-6
COc1ccc(NC(=O)NN2CCOCC2)cc1OC,9,63*,6,-4,3,-11
Cc1cccc(OCCNS(=O)(=O)c2ccc(Cl)cc2)c1,9,18,-2,-5,-26,-17
NC(=O)c1ccccc1OCC(=O)N1CCCC1c1ccc2c(c1)OCCCO2 (stereo not drawn),·,-9,0,-2,·,·
CCOC(=O)C1CCCN(C(=O)Cc2c(C(=O)O)[nH]c3ccccc23)C1 (stereo not drawn),2,32,39*,-2,-5,-6
C/C(N)=C(/C#N)C(=O)CSc1nc2cc(Cl)ccc2s1,56*,19,8,-4,-8,-14
CCN1CCCC1CNC(=O)c1cc2c(C)nc3ccccc3c2o1 (stereo not drawn),9,-3,7,-3,-10,-12
c1cncc(-c2nc(N3CCCCCC3)c3ccccc3n2)c1,30,-5,22,0,-24,-26
COc1ccc(NC(=O)NN2CCN(C)CC2)cc1OC,1,-4,2,0,12,1
COC(=O)CC1C(=O)NCCN1C(=O)CSc1nc2ccc([N+](=O)[O-])cc2s1 (stereo not drawn),71*,-3,2,-4,-10,-11
CCCN1CCC(=NNc2ccc(S(=O)(=O)N3CCOCC3)cc2[N+](=O)[O-])CC1,71*,-5,0,5,-19,-9
O=S(=O)(c1ccc2c(c1)CCC2)N1CCNCC1,·,-24,0,3,·,·
CN1CCN(c2sc(S(C)(=O)=O)nc2S(=O)(=O)c2ccc(Cl)cc2)CC1,9,-1,0,-4,0,-17
Cc1ccc(S(=O)(=O)/N=C2/C=C(C3C(=O)CC(C)(C)CC3=O)C(=O)c3ccccc32)cc1,63*,8,10,-5,-12,-11
SMILES,OX1R antag-1,TAAR1 antag,TAAR1 ag,GalR3 antagonist,CHO parental Ca,OX1R antag-2
CC(C)(C)CC(C)(C)NCC(O)COc1c(F)cc(Br)cc1F (stereo not drawn),-4,4,47*,-3,-12,-21
CC(C)Oc1ccc(/C=N/NC(=O)c2nnn(-c3nonc3N)c2CN(C)c2ccccc2)cc1,56*,22,32,3,-6,22
O=C(Nn1c(C2CCCCC2)nc2ccccc2c1=O)c1ccc(Cl)c([N+](=O)[O-])c1,53*,-9,1,-6,-22,-19
CC1(C(=O)NS(=O)(=O)C2CC2)CCN(C(=O)c2cccc(OC(F)(F)F)c2)C1 (stereo not drawn),·,-2,1,-5,·,·
COCCCNC(=O)c1cc2c(=O)n3cc(C)ccc3nc2nc1NCC1CCCO1 (stereo not drawn),105*,·,·,·,-13,-16
CN(CC(=O)Nc1ccc(F)c(F)c1F)C(=O)CC1CCCCC1,6,-11,4,-4,-12,-13
CN1C(=O)CSc2ccc(NC(=O)N3CCN(c4ccccn4)CC3)cc21,14,7,6,-2,-16,-32
CCOc1ccc(C(=O)Cc2cc(OC)c(OC)cc2[N+](=O)[O-])cc1,14,63*,42*,-3,-18,-26
COc1ccc(C2/C=C\CN(S(=O)(=O)c3ccc(C)cc3)CC(=O)N2Cc2cccc(F)c2)cc1 (stereo not drawn),50*,-3,2,-5,-14,44
CCC(OC(=O)CN1C(=O)C(=O)c2ccccc21)C(=O)Nc1ccc(S(N)(=O)=O)cc1 (stereo not drawn),50*,3,4,-4,-12,-26
N#Cc1ccc(NC(=O)Nc2ccc(Oc3ccc(NC(=O)Nc4ccc(C#N)cc4)cc3)cc2)cc1,17,22,14,-7,38*,2
CCc1cccc2c(C(=O)COC(=O)[C@@H]3CC(O)CN3S(=O)(=O)c3ccccc3[N+](=O)[O-])c[nH]c12 (stereo partly drawn),21,56*,11,-4,-8,8
CCCc1cc(=O)[nH]c(SCC(=O)c2c[nH]c3ccccc23)n1,18,6,2,-2,-7,22
Cc1nc(NC(=O)c2ccccc2)sc1-c1cc(C(=O)NCCO)nn1Cc1ccccc1,·,-31,1,-4,·,·
CCN(CC)CCCNC(=O)CCC(=O)NNc1nc2ccccc2c2nc(C)nn12,8,-2,5,0,11,-1
CCOCCCn1c(=N)c(C(=O)NCc2ccc3c(c2)OCO3)cc2c(=O)n3cccc(C)c3nc21,42*,·,·,·,-24,-28
COc1ccc(-n2nc(C(=O)NCC(=O)NC3CCCCCC3)c3ccccc3c2=O)cc1OC,13,50*,10,-7,-14,-29
CCC(C)NC(=O)CSc1ccc(S(=O)(=O)N(C)C2CCCCC2)cn1 (stereo not drawn),11,-4,4,-10,-11,-10
COC(=O)c1c(C)oc2ccc(NS(=O)(=O)c3cccs3)cc12,40*,9,24,-5,9,-3
CCN1C(=O)c2ccc(-c3nc4ccccc4c(=O)o3)cc2C1=O,13,-2,1,0,4,-5
